# Assay results from PubChem BioAssay AID588322 (Southern Research Specialized Biocontainment Screening …, 2011).
# Activity calls are given as the source filed them.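 The calls were made as follows: active = compound blocking phage lysis by over 30% at some tested dose and judged capsule specific; inactive = the rest.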
# System: not listed separately
# Assay: T7 phage lysis of capsulated E. coli, dose response, selectivity assay for bacterial capsule biogenesis inhibitors, set 5 (AID 588322)
# Details: E. coli EV36 T7 phage lysis, OD600 3 h; at 100 µM (top of the series)
# Method in brief: (§1)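 Assay system: E. coli EV36 (K1:K-12 hybrid); buffer or medium: LB medium; dosing: dilution series from 100 to 0.39 µM final, 1% DMSO; schedule: 1.5 h compound at 37 °C, then 3 h post-infection; detection: OD600 absorbance at 3 h post-infection; read-out basis: Capsule-loss-dependent T7 phage lysis judged from culture OD600; repeats: quadruplicate per concentration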
row,Compound,"cell growth (A600 at 3 h p.i., % of EV36+DMSO+T7 control); lower = more lysis"
1,Cc1onc(-c2ccccc2)c1C(=O)Nc1cc(-c2ccccc2)sc1C(=O)O,104% (inactive)
2,COC(=O)c1sc(-c2ccccc2)cc1NC(=O)c1c(F)cccc1F,111% (inactive)
3,CCOc1ccc(-c2cc(NC(=O)c3c(F)cccc3F)c(C(=O)OC)s2)cc1,114% (inactive)

# System: E. coli EV36 T7 phage lysis, OD600 3 h
# Assay: as above
# Details: not given
# Method in brief: as §1
row,IC50,Compound
1,57.4 µM (inactive),O=C(O)c1sc(-c2ccccc2)cc1NC(=O)C1CCCC1
2,12.7 µM (inactive),O=C(Nc1cc(-c2ccccc2)sc1C(=O)O)c1ccc2c(c1)OCCO2
3,7.11 µM (inactive),O=C(Nc1cc(-c2ccccc2)sc1C(=O)O)c1cc2ccccc2o1
4,16 µM (inactive),O=C(Nc1cc(-c2ccccc2)sc1C(=O)O)c1cc(Cl)c2c(c1)OCCO2
5,15 µM (inactive),O=C(Nc1cc(-c2ccccc2)sc1C(=O)O)c1ccc(Cl)s1
6,0.71 µM (inactive),CCOc1ccc(-c2cc(NC(=O)c3c(F)cccc3F)c(C(=O)O)s2)cc1
7,7.11 µM (inactive),O=C(Nc1cc(-c2ccccc2)sc1C(=O)O)c1cccs1
8,29.4 µM (inactive),O=C(Nc1cc(-c2ccccc2)sc1C(=O)O)c1cccc(F)c1
9,55 µM (inactive),O=C(O)c1sc(-c2ccccc2)cc1NC(=O)C1CCCCC1
10,8.13 µM (inactive),O=C(Nc1cc(-c2ccccc2)sc1C(=O)O)c1ccc(Br)o1
11,30.1 µM (inactive),Cc1c(C(=O)Nc2cc(-c3ccccc3)sc2C(=O)O)oc2ccccc12
12,4.25 µM (inactive),CCOc1ccc(-c2cc(NC(=O)c3cccc(Cl)c3)c(C(=O)O)s2)cc1
13,33.4 µM (inactive),O=C(Nc1cc(-c2ccccc2)sc1C(=O)O)c1cccc(Cl)c1
14,41.7 µM (inactive),Cc1ccc(C(=O)Nc2cc(-c3ccccc3)sc2C(=O)O)s1
15,7.72 µM (inactive),CCOc1ccc(-c2cc(NC(=O)c3ccc(OC)c(OC)c3)c(C(=O)O)s2)cc1
